# What was measured:
# [1] = biological target: T1, Acid-sensing ion channel 1 (Mus musculus, UniProt Q6NXK8); assay: Inhibition of pH 6.6-stimulated mouse ASIC1a homomer expressed in CHOK1 cells assessed as reduction in channel activation by VSD fluorescence assay; assay type: cell-based
# T1 sequence (Q6NXK8 whole entry): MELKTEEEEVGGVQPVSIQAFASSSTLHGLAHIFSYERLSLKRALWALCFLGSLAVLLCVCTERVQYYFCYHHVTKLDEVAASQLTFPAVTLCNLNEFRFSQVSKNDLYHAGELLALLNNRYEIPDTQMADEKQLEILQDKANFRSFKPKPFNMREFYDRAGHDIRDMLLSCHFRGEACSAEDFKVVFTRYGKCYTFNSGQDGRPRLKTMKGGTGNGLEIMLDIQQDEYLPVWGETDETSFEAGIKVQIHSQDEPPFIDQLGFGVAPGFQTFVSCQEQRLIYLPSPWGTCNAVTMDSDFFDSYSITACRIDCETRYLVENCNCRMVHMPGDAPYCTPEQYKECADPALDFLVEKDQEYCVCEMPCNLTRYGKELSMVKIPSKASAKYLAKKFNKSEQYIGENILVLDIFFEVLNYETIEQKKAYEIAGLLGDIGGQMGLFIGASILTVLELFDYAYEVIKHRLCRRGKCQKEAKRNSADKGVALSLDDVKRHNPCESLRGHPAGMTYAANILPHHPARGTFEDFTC
# [2] = biological target: T2, Acid-sensing ion channel 2 (Mus musculus, UniProt Q925H0); assay: Inhibition of pH 5.5-stimulated mouse ASIC2a homomer expressed in CHOK1 cells assessed as reduction in channel activation by VSD fluorescence assay; assay type: cell-based
# T2 sequence (Q925H0 whole entry): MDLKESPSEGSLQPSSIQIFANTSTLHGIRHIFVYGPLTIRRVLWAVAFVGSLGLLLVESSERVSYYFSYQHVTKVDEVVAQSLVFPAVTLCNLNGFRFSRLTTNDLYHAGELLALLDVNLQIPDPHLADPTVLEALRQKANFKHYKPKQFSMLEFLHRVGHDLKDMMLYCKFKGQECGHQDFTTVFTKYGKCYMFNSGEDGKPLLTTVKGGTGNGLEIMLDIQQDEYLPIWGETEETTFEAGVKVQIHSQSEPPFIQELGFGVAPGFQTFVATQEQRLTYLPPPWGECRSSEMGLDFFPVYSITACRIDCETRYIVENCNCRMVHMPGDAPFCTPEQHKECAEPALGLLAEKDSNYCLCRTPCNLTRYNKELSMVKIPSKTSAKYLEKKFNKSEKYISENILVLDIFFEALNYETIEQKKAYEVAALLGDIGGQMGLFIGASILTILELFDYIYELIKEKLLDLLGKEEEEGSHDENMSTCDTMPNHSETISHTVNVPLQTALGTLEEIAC
# [3] = biological target: T3, Acid-sensing ion channel 1/2 (Mus musculus, UniProt Q6NXK8+Q925H0); assay: Inhibition of pH 6.25-stimulated mouse ASIC1a/2a […] expressed in CHOK1 cells assessed as reduction in channel activation by VSD fluorescence assay; assay type: cell-based
# T3 sequence (Q6NXK8 whole entry): T1 sequence (Q6NXK8 whole entry)
# T3 sequence (Q925H0 whole entry): T2 sequence (Q925H0 whole entry)
# [4] = Kinetic solubility of the compound at pH 7.4; assay type: physicochemical; conditions: buffer, read-out: Kinetic_solubility
# albumin = albumin (Homo sapiens, UniProt P02768); assay: Binding affinity to human serum albumin by NMR-based analysis; assay type: ADME; conditions: read-out: PPB (converted)
# [5] = biological target: Voltage-gated inwardly rectifying potassium channel KCNH2 (Homo sapiens, UniProt Q12809); assay: Inhibition of human ERG incubated for 4 hrs by fluorescence polarization assay
# Method in brief: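 Human ERG inhibition measured at concentrations up to 30 μM.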
# Cytochrome P450 1A2 = biological target: T4, Cytochrome P450 1A2 (Homo sapiens, UniProt P05177); assay: Inhibition of CYP1A2 (unknown origin) using pro-luciferin substrates in presence of NADPH by firefly luciferase reporter gene based P450-Glo assay; assay type: ADME
# T4 sequence (P05177 whole entry): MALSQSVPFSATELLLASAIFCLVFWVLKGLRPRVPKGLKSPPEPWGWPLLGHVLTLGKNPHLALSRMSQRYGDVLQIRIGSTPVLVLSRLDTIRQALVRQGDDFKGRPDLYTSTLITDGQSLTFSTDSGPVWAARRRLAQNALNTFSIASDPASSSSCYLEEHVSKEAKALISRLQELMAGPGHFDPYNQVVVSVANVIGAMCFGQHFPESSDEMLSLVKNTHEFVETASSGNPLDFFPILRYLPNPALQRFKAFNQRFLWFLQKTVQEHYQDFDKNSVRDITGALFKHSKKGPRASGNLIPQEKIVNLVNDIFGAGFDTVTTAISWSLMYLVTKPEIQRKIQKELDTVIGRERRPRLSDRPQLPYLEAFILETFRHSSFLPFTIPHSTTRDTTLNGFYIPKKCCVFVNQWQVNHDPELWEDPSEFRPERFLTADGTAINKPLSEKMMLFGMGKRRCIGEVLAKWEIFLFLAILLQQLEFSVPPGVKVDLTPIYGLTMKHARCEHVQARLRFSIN
# [6] = Clearance in NMRI mouse at 1 mg/kg, iv by LC-MS/MS analysis; assay type: ADME, organism-based; conditions: in vivo
# [7] = Volume of distribution in NMRI mouse at 1 mg/kg, iv by LC-MS/MS analysis; assay type: ADME, organism-based; conditions: in vivo
# [8] = Cmax in NMRI mouse at 3 mg/kg, po by LC-MS/MS analysis; assay type: ADME, organism-based; design: dose 3 mg/kg, route oral; conditions: in vivo
# [9] = Oral bioavailability in NMRI mouse at 3 mg/kg by LC-MS/MS analysis; assay type: ADME, organism-based; conditions: in vivo
# [10] = Ratio of drug level in brain to plasma of NMRI mouse at 1 mg/kg, iv measured after 2 to 8 hrs post dose; assay type: ADME, organism-based; conditions: read-out: BPR
# Chain of Voltage-gated inwardly rectifying potassium channel KCNH2 (Q12809 whole entry): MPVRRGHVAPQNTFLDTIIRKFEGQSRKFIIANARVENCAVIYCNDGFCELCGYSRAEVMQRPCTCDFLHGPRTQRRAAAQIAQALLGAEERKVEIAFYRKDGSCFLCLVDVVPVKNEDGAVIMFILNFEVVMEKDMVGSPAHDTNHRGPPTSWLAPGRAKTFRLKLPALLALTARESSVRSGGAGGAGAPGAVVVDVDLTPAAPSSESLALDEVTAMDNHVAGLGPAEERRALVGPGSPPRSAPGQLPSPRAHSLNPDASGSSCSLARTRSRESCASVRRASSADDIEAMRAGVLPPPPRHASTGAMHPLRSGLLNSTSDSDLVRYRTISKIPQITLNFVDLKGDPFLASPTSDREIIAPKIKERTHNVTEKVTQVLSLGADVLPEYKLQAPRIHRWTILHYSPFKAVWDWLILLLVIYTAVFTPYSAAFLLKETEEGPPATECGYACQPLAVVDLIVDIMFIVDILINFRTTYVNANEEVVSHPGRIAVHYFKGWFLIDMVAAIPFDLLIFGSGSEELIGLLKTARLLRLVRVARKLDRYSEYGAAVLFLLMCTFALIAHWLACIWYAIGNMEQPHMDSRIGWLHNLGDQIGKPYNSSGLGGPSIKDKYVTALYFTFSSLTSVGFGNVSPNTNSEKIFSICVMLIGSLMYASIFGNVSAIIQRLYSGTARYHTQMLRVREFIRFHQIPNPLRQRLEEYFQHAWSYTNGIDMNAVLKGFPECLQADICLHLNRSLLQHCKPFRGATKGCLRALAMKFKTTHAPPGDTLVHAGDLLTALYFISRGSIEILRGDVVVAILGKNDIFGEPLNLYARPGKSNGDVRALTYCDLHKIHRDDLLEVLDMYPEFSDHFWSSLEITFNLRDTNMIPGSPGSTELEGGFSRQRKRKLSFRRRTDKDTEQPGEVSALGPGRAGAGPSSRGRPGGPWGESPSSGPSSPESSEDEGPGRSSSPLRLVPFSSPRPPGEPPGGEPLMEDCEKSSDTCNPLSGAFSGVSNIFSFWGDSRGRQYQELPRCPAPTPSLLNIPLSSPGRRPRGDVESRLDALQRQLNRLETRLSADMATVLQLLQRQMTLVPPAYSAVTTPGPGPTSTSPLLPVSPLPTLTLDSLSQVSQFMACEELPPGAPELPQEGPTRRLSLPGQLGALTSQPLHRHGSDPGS
# Chain of albumin (P02768 whole entry): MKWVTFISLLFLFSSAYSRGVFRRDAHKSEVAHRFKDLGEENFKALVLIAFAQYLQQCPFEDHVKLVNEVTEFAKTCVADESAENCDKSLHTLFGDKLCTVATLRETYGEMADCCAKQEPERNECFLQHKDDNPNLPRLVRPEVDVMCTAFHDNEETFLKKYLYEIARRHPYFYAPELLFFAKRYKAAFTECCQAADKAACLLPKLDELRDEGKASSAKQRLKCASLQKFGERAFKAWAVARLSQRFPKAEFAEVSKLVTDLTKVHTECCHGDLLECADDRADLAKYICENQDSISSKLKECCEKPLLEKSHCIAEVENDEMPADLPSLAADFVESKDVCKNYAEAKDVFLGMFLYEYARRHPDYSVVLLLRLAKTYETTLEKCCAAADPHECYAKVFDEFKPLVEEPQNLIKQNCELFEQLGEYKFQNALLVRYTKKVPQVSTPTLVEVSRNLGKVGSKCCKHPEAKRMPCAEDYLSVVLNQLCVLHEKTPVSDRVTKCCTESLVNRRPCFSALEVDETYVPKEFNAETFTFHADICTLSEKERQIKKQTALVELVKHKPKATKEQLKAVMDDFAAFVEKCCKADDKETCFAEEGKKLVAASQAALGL
Compound,IC50 [1] [µM],IC50 [2] [µM],IC50 [3] [µM],also measured
Cc1nn(-c2cccc(CN)c2)c(C)c1-c1ccc(F)cc1,> 30,15.6,> 30,–
Cc1nn(-c2ccc(CN)nc2)c(C)c1-c1ccc(F)cc1,> 30,> 30,> 30,–
Cc1nn(-c2ccc3c(c2)NCC3)c(C)c1-c1ccc(F)cc1,> 30,> 30,> 30,–
N=C(N)c1ccc(/N=N/Nc2ccc(C(=N)N)cc2)cc1 [DIMINAZENE],56.9,169,45.2,–
Cc1ccc(-c2c(C)nn(-c3ccc(CN)cc3)c2C)cn1,> 30,> 30,> 30,–
Cc1nn(-c2ccc(C#N)cc2)c(C)c1-c1ccc(F)cc1,> 30,> 30,> 30,–
Cc1nn(-c2ccc(CCN)cc2)c(C)c1-c1ccc(F)cc1,> 30,11.7,> 30,–
Cc1ccc(-c2c(C)nn(-c3ccc(CN)cc3)c2C)cc1F,> 30,> 30,> 30,–
Cc1nn(-c2ccc3c(c2)NCC3)c(C)c1-c1cccc(F)c1,> 30,> 30,> 30,–
Cc1nn(-c2ccc(CN)cn2)c(C)c1-c1ccc(F)cc1,> 30,6.1,8.5,–
NCc1ccc(-n2cc(-c3ccc(F)cc3)cn2)cc1,> 30,> 30,> 30,–
Cc1nn(-c2ccc(CN)cc2)c(C)c1-c1ccc(F)cc1,> 30,18.9,10.9,solubility kinetic [4]: 73 µg/mL; fraction unbound (albumin): 0.07; IC50 [5]: > 30 µM; IC50 (Cytochrome P450 1A2): 0.4 µM; clearance [6]: 224 mL/min/kg; Vd [7]: 50.9 L/kg; Cmax [8]: 90 nM; bioavailability [9]: 60%; Kp [10]: 61
Cc1nn(-c2ccc3c(c2)CNC3)c(C)c1-c1cccc(F)c1,> 30,9.9,11.3,–
Cc1ccc(-c2c(C)nn(-c3ccc(CN)cc3)c2C)cc1,> 30,8.8,> 30,–
Cc1nn(-c2ccc(CN)cc2)c(C)c1-c1cccc(F)c1,> 30,4.3,> 30,–
Cc1nn(-c2ccc(CN)cc2)c(C)c1-c1ccc(CN)cc1,> 30,> 30,> 30,–
Cc1nn(-c2ccc(C(C)N)cc2)c(C)c1-c1ccc(F)cc1 (configuration not stated),> 30,8.7,> 30,–
Cc1nn(-c2ncnc3c2CNC3)c(C)c1-c1cccc(F)c1,> 30,> 30,> 30,–
Cc1nn(-c2ccc(CN)cc2)c(C)c1-c1ccc(C(F)(F)F)cc1,> 30,> 30,> 30,–
Cc1nn(-c2ccc(CN)cc2)c(C)c1-c1ccc(Cl)cc1,> 30,> 30,> 30,–
Cc1nn(-c2ccc3c(c2)CNC3)c(C)c1-c1ccc(F)cc1,> 30,8.2,> 30,solubility kinetic [4]: 56 µg/mL; fraction unbound (albumin): 0.05; IC50 [5]: > 30 µM; IC50 (Cytochrome P450 1A2): 0.2 µM
Cc1nn(-c2ncnc3c2CN(C)C3)c(C)c1-c1cccc(F)c1,> 30,> 30,> 30,–
Cc1nn(Cc2ccc(CN)cc2)c(C)c1-c1ccc(F)cc1,> 30,16.8,> 30,–
COc1ccc(-c2c(C)nn(-c3ccc(CN)cc3)c2C)cc1,> 30,16.3,> 30,–
Cc1nn(-c2ncnc3c2CNC3)c(C)c1-c1ccc(F)cc1,> 30,17,> 30,solubility kinetic [4]: 32 µg/mL; fraction unbound (albumin): 0.06; IC50 [5]: > 30 µM; IC50 (Cytochrome P450 1A2): 0.8 µM; clearance [6]: 34 mL/min/kg; Vd [7]: 1.4 L/kg; Cmax [8]: 2600 nM; bioavailability [9]: 100%; Kp [10]: 1.3
